According to article PMC5844354 (Chembiochem : a European journal of chemical biology, 2018):

What was measured:
Fis1 [1] = biological target: T1, Fis1 (Homo sapiens, UniProt Q9Y3D6); assay type: binding; conditions: for binding to Fis1 in library screen: 1 mM fragment, 352-fragment library screen; for nonspecific NMR crosspeak broadening of Fis1: 1 mM compound, 50 μM 15N-Fis1, SOFAST-HMQC
T1 sequence (Q9Y3D6 1-125): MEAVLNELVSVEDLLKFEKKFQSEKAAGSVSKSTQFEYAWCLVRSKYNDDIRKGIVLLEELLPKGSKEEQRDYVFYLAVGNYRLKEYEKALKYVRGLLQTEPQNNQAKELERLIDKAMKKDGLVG
Procedure, shortened: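 Human Fis1 cytosolic domain (residues 1–125), His₆-SUMO fusion, expressed in ¹⁵N minimal medium and Ni-affinity purified. Buffer was 50 mM sodium phosphate pH 7.0, 175 mM NaCl, 2 mM DTT, 10% D₂O. Library screen: 352 fragments pooled six per sample, 1 mM each, 97 μM protein, 3% [D₆]DMSO, hits at +1 σ. Follow-up: single fragments at 1 mM with 50 μM protein. ¹H,¹⁵N SOFAST-HMQC at 25°C.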

Fis1 [2] = biological target: T1, Fis1; test: Mass spectrometry of Fis1 with interfering compounds; conditions: from apo Fis1 14 487.2 Da; suggests direct chemical modification
[3] = biological target: first bromodomain of BRD4; conditions: cited from earlier work
BRD4(BD2) = BRD4(BD2) (Homo sapiens, UniProt O60885); test: NMR titration; assay type: binding
CXCL12 = CXCL12 (Homo sapiens, UniProt P48061); test: 2D protein-detected NMR of individual compounds at 1 mM against 15N-CXCL12; assay type: binding; conditions: 1 mM compound, 100 μM 15N-CXCL12, SOFAST-HMQC
Sequence of CXCL12 (P48061 22-89 limits assumed): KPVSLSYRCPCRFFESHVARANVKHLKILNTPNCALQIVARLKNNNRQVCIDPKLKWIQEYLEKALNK
Procedure, shortened: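 Commercial recombinant human ¹⁵N-CXCL12. Each test compound was screened singly: 1 mM final in 0.5% (v/v) [D₆]DMSO, 99.5 μM final protein, with a DMSO control. Buffer was 50 mM sodium phosphate pH 6.0, 0.02% sodium azide, 10% D₂O. ¹H,¹⁵N SOFAST-HMQC at 25°C and 600 MHz with cryoprobe; 16 scans, 1024 × 210 complex points. Spectra were overlaid on the DMSO control.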

In the case of Nc1cccc2cccc(N)c12 [1,8-diaminonaphthalene], the “binding to Fis1 in library screen” value (Fis1 [1]) is reported as “none of which bound appreciably”.
In the case of Cc1cc(O)ccc1O [2-methylbenzene-1,4-diol], the “mass shift of Fis1” value (Fis1 [2]) is reported as 119.7 Da.
For Nc1cc2ccccc2cc1O [3-amino-2-naphthol], the “binding to Fis1 in library screen” value (Fis1 [1]) was “none of which bound appreciably”.
For Nc1ccc(O)cc1 [4-aminophenol], the “nonspecific NMR crosspeak broadening of Fis1” value (Fis1 [1]) was “did not induce nonspecific NMR crosspeak broadening”.
For CC(=O)Nc1ccc(O)cc1 [acetaminophen], the Kd [3] is given as 290 µM and the Kd (BRD4(BD2)) is given as 1600 µM.
For NS(=O)(=O)c1ccc2ccccc2c1 [naphthalene-2-sulfonamide], the “binding to Fis1 in library screen” value (Fis1 [1]) was “none of which bound appreciably”.
With O=C1c2ccccc2C(=O)C1(O)O [ninhydrin] the “nonspecific NMR crosspeak broadening of Fis1” value (Fis1 [1]) was “induce nonspecific NMR crosspeak broadening across all targets screened” and the “nonspecific NMR crosspeak broadening of CXCL12” value (CXCL12) was “induce nonspecific NMR crosspeak broadening across all targets screened”.
